Test results as given in ChEMBL document CHEMBL1955823, “Imidazo[1,2-a]pyrazines as novel PI3K inhibitors” (Bioorg Med Chem Lett, 2012).

Tests used:
[1] = target: T1, PI3-kinase p110-alpha/p85-alpha (Homo sapiens, UniProt P42336); assay: Inhibition of PI3K p110alpha/p85alpha; type: protein-complex assay
Method in brief: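 Biochemical kinase assay following the kit manufacturer's protocol with a modified kinase buffer (50 mM HEPES pH 7.5, 3 mM MgCl2, 100 mM NaCl, 1 mM EGTA, 0.04% CHAPS, 2 mM TCEP, 0.01 mg/ml BGG); 10 nM enzyme; ATP 50 µM; values are averages of two independent experiments, each in duplicate.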

[2] = target: T1, PI3-kinase p110-alpha/p85-alpha; assay: Inhibition of PI3K p110alpha/p85alpha-mediated AKT1 phosphorylation at Ser473 in human U2OS cells; type: cell-based
Method in brief: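 Endogenous phospho-Akt1 (Ser473) measured in U2OS osteosarcoma cells kept in 0.1% FBS and then serum-stimulated; read-out by cell-based ELISA with femto chemiluminescent substrate.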

[3] = target: T2, CYP1A2 (Homo sapiens, UniProt P05177); assay: Inhibition of CYP1A2 at 10 uM; type: ADME
T2 sequence (P05177 whole entry): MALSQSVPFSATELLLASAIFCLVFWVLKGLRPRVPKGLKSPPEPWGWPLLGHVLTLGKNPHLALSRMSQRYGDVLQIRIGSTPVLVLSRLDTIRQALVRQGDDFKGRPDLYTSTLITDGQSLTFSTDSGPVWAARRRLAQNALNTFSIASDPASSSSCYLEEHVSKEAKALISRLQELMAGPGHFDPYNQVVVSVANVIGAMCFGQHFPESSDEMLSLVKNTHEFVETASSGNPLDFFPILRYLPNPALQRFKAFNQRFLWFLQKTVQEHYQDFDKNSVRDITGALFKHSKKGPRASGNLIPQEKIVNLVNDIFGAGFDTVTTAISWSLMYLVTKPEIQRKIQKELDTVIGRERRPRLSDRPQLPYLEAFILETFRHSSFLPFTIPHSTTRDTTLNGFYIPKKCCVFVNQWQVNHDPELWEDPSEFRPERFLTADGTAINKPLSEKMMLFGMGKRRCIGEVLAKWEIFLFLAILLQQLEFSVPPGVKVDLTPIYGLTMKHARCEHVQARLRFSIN
Method in brief: (§1)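 CYP isoform panel (1A2, 2C9, 2C19, 2D6, 3A4); percent inhibition recorded at 10 µM test compound; run in duplicate by an outside contractor.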

[4] = target: CYP2C9 (Homo sapiens, UniProt P11712); assay: Inhibition of CYP2C9 at 10 uM; type: ADME; method in brief: as §1
Sequence of CYP2C9 (P11712 whole entry): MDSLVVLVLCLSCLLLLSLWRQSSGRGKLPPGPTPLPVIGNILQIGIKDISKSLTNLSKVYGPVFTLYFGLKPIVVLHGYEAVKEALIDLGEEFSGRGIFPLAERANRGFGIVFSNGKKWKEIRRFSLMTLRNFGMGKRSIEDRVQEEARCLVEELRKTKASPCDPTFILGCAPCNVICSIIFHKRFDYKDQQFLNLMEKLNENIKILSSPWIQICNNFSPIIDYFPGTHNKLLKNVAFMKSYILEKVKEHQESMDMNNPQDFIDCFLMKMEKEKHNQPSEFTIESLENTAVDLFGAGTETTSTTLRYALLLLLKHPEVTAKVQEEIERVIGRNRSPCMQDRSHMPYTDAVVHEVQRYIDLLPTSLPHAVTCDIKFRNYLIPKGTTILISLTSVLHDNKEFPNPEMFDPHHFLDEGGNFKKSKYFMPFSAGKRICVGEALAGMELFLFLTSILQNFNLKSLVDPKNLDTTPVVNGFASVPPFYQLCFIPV

[5] = target: CYP2C19 (Homo sapiens, UniProt P33261); assay: Inhibition of CYP2C19 at 10 uM; type: ADME; method in brief: as §1
Sequence of CYP2C19 (P33261 whole entry): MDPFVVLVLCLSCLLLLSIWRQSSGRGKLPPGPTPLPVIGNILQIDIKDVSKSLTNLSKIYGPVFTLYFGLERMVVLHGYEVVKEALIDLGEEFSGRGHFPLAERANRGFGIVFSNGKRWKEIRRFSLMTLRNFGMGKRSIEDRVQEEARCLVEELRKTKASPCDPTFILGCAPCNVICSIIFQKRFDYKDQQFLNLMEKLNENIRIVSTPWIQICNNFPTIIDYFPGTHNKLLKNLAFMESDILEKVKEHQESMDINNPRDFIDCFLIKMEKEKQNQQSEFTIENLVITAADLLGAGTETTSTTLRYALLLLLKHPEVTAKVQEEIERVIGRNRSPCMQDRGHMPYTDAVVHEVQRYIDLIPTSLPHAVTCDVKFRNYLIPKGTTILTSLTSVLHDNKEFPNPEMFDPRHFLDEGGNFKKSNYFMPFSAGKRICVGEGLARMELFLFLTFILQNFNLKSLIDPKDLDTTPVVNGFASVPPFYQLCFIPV

[6] = target: CYP2D6 (Homo sapiens, UniProt P10635); assay: Inhibition of CYP2D6 at 10 uM; type: ADME; method in brief: as §1
Sequence of CYP2D6 (P10635 whole entry): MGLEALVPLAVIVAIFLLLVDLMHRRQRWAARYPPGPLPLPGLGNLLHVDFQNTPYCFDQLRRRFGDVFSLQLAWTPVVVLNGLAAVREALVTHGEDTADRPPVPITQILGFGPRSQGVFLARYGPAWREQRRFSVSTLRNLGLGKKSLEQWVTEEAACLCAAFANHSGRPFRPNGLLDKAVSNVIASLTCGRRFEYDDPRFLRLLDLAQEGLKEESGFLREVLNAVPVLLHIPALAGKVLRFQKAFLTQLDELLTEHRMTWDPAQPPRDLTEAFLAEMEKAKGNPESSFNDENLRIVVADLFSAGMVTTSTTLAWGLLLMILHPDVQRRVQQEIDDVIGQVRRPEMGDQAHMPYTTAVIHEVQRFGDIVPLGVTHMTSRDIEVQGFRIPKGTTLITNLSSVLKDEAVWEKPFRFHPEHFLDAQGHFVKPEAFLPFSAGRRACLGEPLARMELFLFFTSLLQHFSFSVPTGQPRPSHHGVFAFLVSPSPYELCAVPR

[7] = target: CYP3A4 (Homo sapiens, UniProt P08684); assay: Inhibition of CYP3A4 at 10 uM; type: ADME; method in brief: as §1
Sequence of CYP3A4 (P08684 whole entry): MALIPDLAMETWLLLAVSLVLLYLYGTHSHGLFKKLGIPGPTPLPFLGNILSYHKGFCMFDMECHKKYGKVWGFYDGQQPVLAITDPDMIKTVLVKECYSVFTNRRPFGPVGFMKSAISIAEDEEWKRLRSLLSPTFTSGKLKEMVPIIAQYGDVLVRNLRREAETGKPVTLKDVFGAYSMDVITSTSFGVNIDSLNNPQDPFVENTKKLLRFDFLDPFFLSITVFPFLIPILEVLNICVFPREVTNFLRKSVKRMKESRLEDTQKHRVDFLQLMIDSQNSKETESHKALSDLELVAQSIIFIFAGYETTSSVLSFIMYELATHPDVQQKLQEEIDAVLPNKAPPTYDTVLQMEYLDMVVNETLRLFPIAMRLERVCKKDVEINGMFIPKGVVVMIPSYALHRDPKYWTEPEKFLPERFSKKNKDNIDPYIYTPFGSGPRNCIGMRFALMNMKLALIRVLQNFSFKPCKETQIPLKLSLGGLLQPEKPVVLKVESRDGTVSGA

[8] = Metabolic stability in human liver microsomes assessed as compound remaining at 1 uM after 30 mins
[9] = Metabolic stability in mouse liver microsomes assessed as compound remaining at 1 uM after 30 mins

T1 sequence (P27986 whole entry): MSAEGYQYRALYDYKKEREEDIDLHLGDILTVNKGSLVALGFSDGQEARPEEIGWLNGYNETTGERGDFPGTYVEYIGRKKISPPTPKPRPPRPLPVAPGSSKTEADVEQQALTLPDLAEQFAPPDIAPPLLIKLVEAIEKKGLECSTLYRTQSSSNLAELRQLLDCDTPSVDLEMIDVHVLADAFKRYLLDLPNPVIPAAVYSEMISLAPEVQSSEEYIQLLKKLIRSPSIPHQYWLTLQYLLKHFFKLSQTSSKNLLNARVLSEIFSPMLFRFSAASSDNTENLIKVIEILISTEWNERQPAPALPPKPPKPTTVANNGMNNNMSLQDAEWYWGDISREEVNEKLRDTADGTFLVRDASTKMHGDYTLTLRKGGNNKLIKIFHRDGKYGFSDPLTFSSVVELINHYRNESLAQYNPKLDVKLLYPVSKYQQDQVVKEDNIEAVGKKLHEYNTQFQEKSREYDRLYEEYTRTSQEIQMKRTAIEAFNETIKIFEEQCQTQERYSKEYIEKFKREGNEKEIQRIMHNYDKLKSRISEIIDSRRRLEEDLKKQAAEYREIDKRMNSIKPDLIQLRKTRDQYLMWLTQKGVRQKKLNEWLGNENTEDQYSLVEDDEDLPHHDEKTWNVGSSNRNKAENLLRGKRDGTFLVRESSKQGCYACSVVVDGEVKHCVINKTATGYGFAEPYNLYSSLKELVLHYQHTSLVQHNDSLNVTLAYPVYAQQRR
T1 sequence (P42336 whole entry): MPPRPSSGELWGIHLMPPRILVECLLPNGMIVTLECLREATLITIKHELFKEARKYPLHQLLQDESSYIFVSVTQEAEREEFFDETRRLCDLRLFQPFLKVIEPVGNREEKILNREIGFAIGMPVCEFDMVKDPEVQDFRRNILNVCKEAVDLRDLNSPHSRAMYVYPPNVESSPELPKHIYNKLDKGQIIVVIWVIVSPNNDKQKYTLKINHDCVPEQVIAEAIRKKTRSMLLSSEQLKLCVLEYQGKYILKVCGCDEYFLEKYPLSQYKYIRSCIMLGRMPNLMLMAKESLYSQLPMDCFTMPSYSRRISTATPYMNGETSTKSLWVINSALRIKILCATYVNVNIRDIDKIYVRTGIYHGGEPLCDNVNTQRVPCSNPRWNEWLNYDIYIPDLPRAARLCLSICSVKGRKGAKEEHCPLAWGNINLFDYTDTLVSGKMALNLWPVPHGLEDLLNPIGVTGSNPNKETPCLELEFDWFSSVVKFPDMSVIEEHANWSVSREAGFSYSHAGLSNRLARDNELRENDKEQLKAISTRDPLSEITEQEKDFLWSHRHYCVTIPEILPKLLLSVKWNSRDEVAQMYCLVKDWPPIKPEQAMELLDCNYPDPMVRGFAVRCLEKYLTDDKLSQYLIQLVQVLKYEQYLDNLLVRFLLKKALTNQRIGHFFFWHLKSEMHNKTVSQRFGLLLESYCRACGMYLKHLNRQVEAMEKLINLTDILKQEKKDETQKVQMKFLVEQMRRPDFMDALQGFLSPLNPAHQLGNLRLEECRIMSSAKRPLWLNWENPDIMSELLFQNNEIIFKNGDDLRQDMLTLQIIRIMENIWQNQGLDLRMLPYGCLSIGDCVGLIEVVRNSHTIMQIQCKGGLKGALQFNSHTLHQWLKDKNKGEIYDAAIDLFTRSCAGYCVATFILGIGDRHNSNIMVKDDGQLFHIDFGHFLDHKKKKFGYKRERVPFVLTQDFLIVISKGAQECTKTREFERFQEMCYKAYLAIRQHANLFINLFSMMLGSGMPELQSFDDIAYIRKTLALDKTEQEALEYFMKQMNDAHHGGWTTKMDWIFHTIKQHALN

SMILES	IC50 [1] [µM]	EC50 [2] [µM]	also measured
CN(C)CCNC(=O)c1cn2cc(-c3cccc4[nH]ncc34)nc(N3CCOCC3)c2n1	0.035	0.976	–
CN1CCN(Cc2cn3cc(-c4cccc(O)c4)nc(N4CCOCC4)c3n2)CC1	2.75	–	–
NC(=O)c1cn2cc(-c3cccc4[nH]ncc34)nc(N3CCOCC3)c2n1	0.107	0.138	–
CN1CCN(c2cnc3c(N4CCOCC4)nc(-c4cccc(O)c4)cn23)CC1	0.512	–	–
Oc1cccc(-c2cn3c(N4CCNCC4)cnc3c(N3CCOCC3)n2)c1	0.897	–	–
CS(=O)(=O)N1CCN(Cc2cc3nc(-c4cccc5[nH]ncc45)nc(N4CCOCC4)c3s2)CC1 [PICTILISIB]	–	–	inhibition at 10 µM [3]: < 25%; inhibition at 10 µM [4]: < 25%; inhibition at 10 µM [5]: < 25%; inhibition at 10 µM [6]: < 25%; inhibition at 10 µM [7]: < 25%
CCNC(=O)c1cn2cc(-c3cccc4[nH]ncc34)nc(N3CCOCC3)c2n1	–	0.713	–
CS(=O)(=O)N1CCN(c2cnc3c(N4CCOCC4)nc(-c4cccc(O)c4)cn23)CC1	0.526	–	–
Oc1cccc(-c2cn3ccnc3c(N3CCOCC3)n2)c1	0.197	–	–
COCCNC(=O)c1cn2cc(-c3cccc4[nH]ncc34)nc(N3CCOCC3)c2n1	0.05	0.2	remaining at 0.5 h, 1 µM [8]: 75%; remaining at 0.5 h, 1 µM [9]: 62%; inhibition at 10 µM [3]: < 25%; inhibition at 10 µM [4]: < 25%; inhibition at 10 µM [5]: < 25%; inhibition at 10 µM [6]: < 25%; inhibition at 10 µM [7]: < 25%
